Experimental data from ChEMBL document CHEMBL1126705, “16 beta-([18F]fluoro)estrogens: systematic investigation of a new series of fluorine-18-labeled estrogens as potential imaging agents for estrogen-receptor-positive breast tumors” (J Med Chem, 1993).

Columns and labels:
[1] = test system: Rattus norvegicus; assay: Tested in vivo for the biodistribution in rat ovaries after 3 hours following an intravenous dose of 100 microCi of drug in 10%ethanol saline; assay type: ADME, organism-based, Female gonad
Method in brief: (§1)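 Immature (25-day-old) female Sprague-Dawley rats, ether-anesthetized, given the fluorine-18-labeled estrogen by femoral vein injection in 10% ethanol saline. […] Other groups were killed by decapitation at 1 or 3 h. Blood and organs were weighed and gamma-counted. Data are % injected dose/g, mean ± SD, typically n = 5 per group.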

[2] = test system: Rattus norvegicus; assay: Tested in vivo for the biodistribution in rat muscle at 1 hour after intravenous dose of 100 microCi of drug in 10%ethanol saline; assay type: ADME, organism-based, Muscle tissue; method in brief: as §1
[3] = test system: Rattus norvegicus; assay: Tested in vivo for the biodistribution in rat uterus at 1 hour after intravenous dose of 100 microCi of drug in 10%ethanol saline; assay type: ADME, organism-based; method in brief: as §1
[4] = test system: Rattus norvegicus; assay: Tested in vivo for the biodistribution in rat ovaries at 1 hour after intravenous dose of 100 microCi of drug in 10%ethanol saline; assay type: ADME, organism-based, Female gonad; method in brief: as §1
[5] = test system: Rattus norvegicus; assay: Tested in vivo for the biodistribution in rat uterus/blood at 1 hour after intravenous dose of 100 microCi of drug in 10%ethanol saline; assay type: ADME, organism-based
Method in brief: (§2)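 Female Sprague-Dawley rats, 25 days old (~40–53 g), ether-anesthetized, given the 18F-labeled estrogen iv via femoral vein in 10% ethanol saline. […] Others were sacrificed by decapitation at 1 or 3 h. Blood and organs were excised, weighed and gamma counted as % injected dose/g, mean ± SD, typically n = 5 (4–6).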

[6] = test system: Rattus norvegicus; assay: Tested in vivo for the biodistribution in rat muscle at 1 hour after intravenous dose of 100 microCi of the drug and 15 ug of estradiol; assay type: ADME, organism-based, Muscle tissue; method in brief: as §1
[7] = test system: Rattus norvegicus; assay: Tested in vivo for the biodistribution in rat liver at 1 hour after intravenous dose of 100 microCi of the drug and 15 u g of estradiol; assay type: ADME, organism-based; method in brief: as §1
[8] = test system: Rattus norvegicus; assay: Tested in vivo for the biodistribution in rat bone after 3 hours following an intravenous dose of 100 microCi of drug in 10%ethanol saline; assay type: ADME, organism-based, Bone element
Method in brief: (§3)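 Ether-anesthetized 25-day-old female Sprague-Dawley rats (~40–53 g) got the [18F] tracer in 10% ethanol saline via femoral vein. Rats were decapitated at 1 or 3 h, and blood and organs were weighed and gamma-counted. Values are % injected dose/g as mean ± SD, n = 5 per time point.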

[9] = test system: Rattus norvegicus; assay: Tested in vivo for the biodistribution in rat muscle after 3 hours following an intravenous dose of 100 microCi of drug in 10%ethanol saline; assay type: ADME, organism-based, Muscle tissue; method in brief: as §1
[10] = test system: Rattus norvegicus; assay: Tested in vivo for the biodistribution in rat kidney at 1 hour after intravenous dose of 100 microCi of the drug and 15 u g of estradiol; assay type: ADME, organism-based
[11] = test system: Rattus norvegicus; assay: Tested in vivo for the biodistribution in rat uterus/muscle at 1 hour after intravenous dose of 100 microCi of drug in 10%ethanol saline; assay type: ADME, organism-based, Muscle tissue; method in brief: as §2
[12] = test system: Rattus norvegicus; assay: Tested in vivo for the biodistribution in rat fat at 1 hour after intravenous dose of 100 microCi of drug in 10%ethanol saline; assay type: ADME, organism-based, Adipose tissue; method in brief: as §3
[13] = test system: Rattus norvegicus; assay: Tested in vivo for the biodistribution in rat uterus/muscle at 1 hour after intravenous dose of 100 microCi of the drug and 15 ug of estradiol; assay type: ADME, organism-based, Muscle tissue; method in brief: as §2
[14] = test system: Rattus norvegicus; assay: Tested in vivo for the biodistribution in rat uterus/blood after 3 hours following an intravenous dose of 100 microCi of drug in 10%ethanol saline; assay type: ADME, organism-based; method in brief: as §2
[15] = test system: Rattus norvegicus; assay: Tested in vivo for the biodistribution in rat kidney after 3 hours following an intravenous dose of 100 microCi of drug in 10%ethanol saline; assay type: ADME, organism-based; method in brief: as §3
[16] = test system: Rattus norvegicus; assay: Tested in vivo for the biodistribution in rat liver at 1 hour after intravenous dose of 100 microCi of drug in 10%ethanol saline; assay type: ADME, organism-based; method in brief: as §1
[17] = test system: Rattus norvegicus; assay: Tested in vivo for the biodistribution in rat ovaries at 1 hour after intravenous dose of 100 microCi of the drug and 15 ug of estradiol; assay type: ADME, organism-based, Female gonad; method in brief: as §1
[18] = test system: Rattus norvegicus; assay: Tested in vivo for the biodistribution in rat liver after 3 hours following an intravenous dose of 100 microCi of drug in 10%ethanol saline; assay type: ADME, organism-based; method in brief: as §1
[19] = target: T1, Estrogen receptor (Rattus norvegicus) (UniProt P06211+Q62986)
[20] = test system: Rattus norvegicus; assay: Tested in vivo for the biodistribution in rat bone at 1 hour after intravenous dose of 100 microCi of drug in 10%ethanol saline; assay type: ADME, organism-based, Bone element; method in brief: as §3
[21] = test system: Rattus norvegicus; assay: Tested in vivo for the biodistribution in rat fat at 1 hour after intravenous dose of 100 microCi of the drug and 15 ug of estradiol; assay type: ADME, organism-based, Adipose tissue
[22] = test system: Rattus norvegicus; assay: Tested in vivo for the biodistribution in rat fat after 3 hours following an intravenous dose of 100 microCi of drug in 10%ethanol saline; assay type: ADME, organism-based, Adipose tissue; method in brief: as §3
[23] = test system: Rattus norvegicus; assay: Tested in vivo for the biodistribution in blood of female rat at 1 hour after intravenous dose of 100 microCi of drug in 10%ethanol saline; assay type: ADME, organism-based; method in brief: as §3
[24] = test system: Rattus norvegicus; assay: Tested in vivo for the biodistribution in rat uterus/blood at 1 hour after intravenous dose of 100 microCi of the drug and 15 ug of estradiol; assay type: ADME, organism-based; method in brief: as §2
[25] = test system: Rattus norvegicus; assay: Tested in vivo for the biodistribution in blood of female rat after 3 hours following an intravenous dose of 100 microCi of drug in 10%ethanol saline; assay type: ADME, organism-based; method in brief: as §3
[26] = test system: Rattus norvegicus; assay: Tested in vivo for the biodistribution in rat uterus at 1 hour after intravenous dose of 100 microCi of the drug and 15 micro g of estradiol; assay type: ADME, organism-based; method in brief: as §1
[27] = test system: Rattus norvegicus; assay: Tested in vivo for the biodistribution in rat kidney at 1 hour after intravenous dose of 100 microCi of drug in 10%ethanol saline; assay type: ADME, organism-based; method in brief: as §3
[28] = test system: Rattus norvegicus; assay: Tested in vivo for the biodistribution in rat uterus after 3 hours following an intravenous dose of 100 microCi of drug in 10%ethanol saline; assay type: ADME, organism-based; method in brief: as §1
[29] = test system: Rattus norvegicus; assay: Tested in vivo for the biodistribution in rat uterus/muscle after 3 hours following an intravenous dose of 100 microCi of drug in 10%ethanol saline; assay type: ADME, organism-based, Muscle tissue; method in brief: as §2
[30] = test system: Rattus norvegicus; assay: Tested in vivo for the biodistribution in rat bone at 1 hour after intravenous dose of 100 microCi of the drug and 15 ug of estradiol; assay type: ADME, organism-based, Bone element
[31] = test system: Rattus norvegicus; assay: Tested in vivo for the biodistribution in blood of female rat at 1 hour after intravenous dose of 100 microCi of the drug and 15 u g of estradiol; assay type: ADME, organism-based
[32] = target: T2, Alpha-fetoprotein (Rattus norvegicus) (UniProt P02773); assay: Relative binding affinity for Alphafetoprotein
T2 sequence (whole entry): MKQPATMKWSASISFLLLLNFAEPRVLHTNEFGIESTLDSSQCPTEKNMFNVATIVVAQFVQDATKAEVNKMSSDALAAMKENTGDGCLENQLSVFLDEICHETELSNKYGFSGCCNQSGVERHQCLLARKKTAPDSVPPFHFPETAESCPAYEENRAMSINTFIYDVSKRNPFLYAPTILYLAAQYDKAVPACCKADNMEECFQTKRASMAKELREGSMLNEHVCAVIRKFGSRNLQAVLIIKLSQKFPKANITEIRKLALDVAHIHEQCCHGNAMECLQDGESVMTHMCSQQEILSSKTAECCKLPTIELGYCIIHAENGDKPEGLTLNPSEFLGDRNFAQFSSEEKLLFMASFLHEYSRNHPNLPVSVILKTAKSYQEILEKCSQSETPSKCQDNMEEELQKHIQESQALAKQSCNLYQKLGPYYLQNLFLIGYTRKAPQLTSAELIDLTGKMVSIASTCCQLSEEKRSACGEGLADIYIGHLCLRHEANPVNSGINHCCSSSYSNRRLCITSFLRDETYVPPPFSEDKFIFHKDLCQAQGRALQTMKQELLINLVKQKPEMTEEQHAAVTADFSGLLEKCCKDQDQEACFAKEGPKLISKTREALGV

[33] = target: T3, Sex hormone-binding globulin (Homo sapiens) (UniProt P04278); assay: Relative binding affinity against sex steroid binding protein (SBP)
T3 sequence (whole entry): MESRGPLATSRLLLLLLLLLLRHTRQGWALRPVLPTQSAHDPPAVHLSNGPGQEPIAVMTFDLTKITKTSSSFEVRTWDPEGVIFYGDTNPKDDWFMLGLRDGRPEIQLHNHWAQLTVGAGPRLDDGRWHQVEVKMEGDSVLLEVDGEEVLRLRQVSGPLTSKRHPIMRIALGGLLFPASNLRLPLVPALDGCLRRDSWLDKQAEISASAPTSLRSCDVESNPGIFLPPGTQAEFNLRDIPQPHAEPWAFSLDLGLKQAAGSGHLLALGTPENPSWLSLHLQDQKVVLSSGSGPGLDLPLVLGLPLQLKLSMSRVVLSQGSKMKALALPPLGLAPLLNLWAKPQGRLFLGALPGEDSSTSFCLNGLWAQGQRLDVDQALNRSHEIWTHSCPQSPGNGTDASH

[34] = target: T1, Estrogen receptor (Rattus norvegicus); remark: listed apart in the source
[35] = Partition coefficient (logP); assay type: physicochemical; settings: octanol/water
Method in brief: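 Octanol/water log P estimated from log k'w measured by reversed-phase HPLC (Minick method) on a C8 silica column.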

## C#C[C@]1(O)[C@@H](F)C[C@H]2[C@@H]3CCc4cc(O)ccc4[C@H]3CC[C@@]21C
[1]
  Injected: 1.274%
[2]
  Injected: 0.307%
[3]
  Injected: 7.466%
[4]
  Injected: 2.159%
[5]
  Injected: 16.87%
[6]
  Injected: 0.22%
[7]
  Injected: 2.412%
[8]
  Injected: 0.557%
[9]
  Injected: 0.133%
[10]
  Injected: 0.752%
[11]
  Injected: 24.42%
[12]
  Injected: 0.337%
[13]
  Injected: 2.424%
[14]
  Injected: 12.21%
[15]
  Injected: 0.376%
[16]
  Injected: 2.249%
[17]
  Injected: 0.863%
[18]
  Injected: 2.204%
[19]
  NSB: 1.04
[20]
  Injected: 0.608%
[21]
  Injected: 0.206%
[22]
  Injected: 0.122%
[23]
  Injected: 0.449%
[24]
  Injected: 0.92%
[25]
  Injected: 0.358%
[26]
  Injected: 0.533%
[27]
  Injected: 0.906%
[28]
  Injected: 4.31%
[29]
  Injected: 32.37%
[30]
  Injected: 0.635%
[31]
  Injected: 0.576%
[32]
  relative binding affinity (RBA): 22
[33]
  relative binding affinity (RBA): 0.589
[34]
  BSI: 27
[35]
  logP: 3.3
